# Assay outcomes (PubChem)
# CDK5 inh – CDK5/p35 (human) kinase inhibition; inhibition, % at 10 µM; Recombinant CDK5/p35, ADP-Glo luminescence, 60 min; AID 488839; 0.01% of 330,000 active;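 active = highest replicate inhibition of at least 50% and at least 75% of replicates reaching 50%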;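 note: plate controls were DMSO neutral control for no effect and GW8510 at 10 µM for full effect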
# Target sequence (Q00535 whole entry, looked up): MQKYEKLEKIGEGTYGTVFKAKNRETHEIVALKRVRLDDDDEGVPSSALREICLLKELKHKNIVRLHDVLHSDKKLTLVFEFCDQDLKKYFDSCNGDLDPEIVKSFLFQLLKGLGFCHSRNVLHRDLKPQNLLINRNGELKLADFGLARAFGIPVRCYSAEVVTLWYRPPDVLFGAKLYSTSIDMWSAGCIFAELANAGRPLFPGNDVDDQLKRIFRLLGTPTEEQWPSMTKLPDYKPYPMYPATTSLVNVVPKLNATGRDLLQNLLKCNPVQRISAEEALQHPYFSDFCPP
# Target sequence (Q15078 whole entry, looked up): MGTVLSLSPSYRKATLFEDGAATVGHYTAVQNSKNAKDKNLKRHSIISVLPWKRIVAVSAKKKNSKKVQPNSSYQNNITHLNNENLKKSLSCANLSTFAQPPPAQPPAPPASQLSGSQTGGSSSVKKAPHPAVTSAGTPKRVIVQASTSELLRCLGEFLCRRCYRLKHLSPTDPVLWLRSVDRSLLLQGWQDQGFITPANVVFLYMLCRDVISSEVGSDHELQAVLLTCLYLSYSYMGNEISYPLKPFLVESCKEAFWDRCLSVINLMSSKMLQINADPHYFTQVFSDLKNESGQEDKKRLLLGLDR
# Tb MetRS inh – blocks T. brucei methionyl-tRNA synthetase activity; 0.4% of 360,000 active; purified T. brucei MetRS, ATP depletion, Kinase-Glo luminescence; AID 624268; inhibition, % at 11.9 µM;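 active = inhibition above a per-plate cutoff of the control wells' mean inhibition plus 3 SD, cut at about 5.5% in these data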;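 note: 0% = DMSO wells median and 100% = median of wells with control inhibitor compound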
#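 Dosing: 11.9 µM compound single dose, 0.9% DMSO; Assay system: purified T. brucei MetRS enzyme; Measured by: Kinase-Glo luciferase luminescence reporting remaining unconsumed ATP; Schedule: 15 min plus 2 h at 25 °C.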
# CAL PDZ FP-1 – human CAL PDZ-peptide interaction inhibition. Q9HD26. purified CAL PDZ, TMR-peptide fluorescence polarization, 1 h. inhibition, % at 20 µM. 0.02% of 330,000 active;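 active = highest replicate inhibition of at least 40%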;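 note: plate controls were DMSO neutral control wells for no effect and unlabeled competitor peptide control wells for full effect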
#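 System: tagged CAL PDZ domain. Schedule: 1 h room-temperature incubation prior to read. Signal: fluorescence polarization (mP). Measure: percent inhibition from loss of millipolarization.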
# DYRK1A inh – Dyrk1A (rat) kinase inhibition; Q63470; ADP-Glo luminescence, NFATc1 peptide; 0.43% of 310,000 active; inhibition, % at 12.5 µM; AID 504441; in the data active = inhibition above about 50%;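 note: plate controls were vehicle with enzyme for no effect and no enzyme for full effect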
# CAL PDZ FP-2 – inhibitors of human CAL PDZ peptide binding; inhibition, % at 24.9 µM; 0.92% of 300,000 active; purified CAL PDZ, TMR-peptide fluorescence polarization, 1 h; AID 602252; Q9HD26;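 active = mean inhibition of at least 30% with at least half of replicates also reaching 30%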;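 note: 0% = DMSO neutral control and 100% = excess unlabeled competitor peptide PRC23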
# PvdQ acylase – blocks Pseudomonas aeruginosa PvdQ acylase activity. 0.063% of 340,000 active. inhibition, % at 10 µM. purified PvdQ acylase, fluorescence plate reader; in the data active = inhibition above about 30%, passing the limit was not always enough;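 note: 0% = vehicle neutral wells and 100% = reference inhibitor wells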
# An asterisk follows results filed as active; . = no result shown; + = active, no number; ! = not active in a repeat. The list is not random: actives were taken first. Their share in the collection is about 1.4%.
SMILES,CDK5 inh,Tb MetRS inh,CAL PDZ FP-1,DYRK1A inh,CAL PDZ FP-2,PvdQ acylase
CC1C(=O)N(Cc2cn(CCC3OCCCO3)nn2)CCS(=O)(=O)N1Cc1ccc(-c2ccc(Cl)c(Cl)c2)cc1 (stereo unspecified),.,0,.,.,.,.
Cc1ccc(S(=O)(=O)N2C[C@H]3C(=O)C[C@@H](c4ccccc4)N(S(C)(=O)=O)[C@H]3C[C@H]2c2ccccc2)cc1,.,0,.,.,.,.
CC(C)(C)c1ccc(NC(=O)c2cc(C3CCCN(C(=O)CCc4ccccc4)C3)on2)cc1 (stereo unspecified),.,0,.,.,.,.
O=C(NCCc1ccccc1)C(=O)c1c[nH]c2ccccc12,0,1,-2,0,-2,-17
Cc1ccc(C(O)c2ncc(-c3ccc4ccccc4c3)[nH]2)cc1 (stereo unspecified),.,0,.,.,.,.
CN(C(=O)COC(=O)c1ccc(S(=O)(=O)N2CCOCC2)cc1)c1ccccc1,0,0,0,-1,45*,-10
O=c1c(Br)c(Br)cnn1-c1ccccc1,0,0,-1,.,32*,-1
Nc1nonc1-c1nc2ccccc2n1Cc1ccc(F)cc1Cl,0,-2,-2,2,+,-8
O=C(CN(Cc1ccco1)C(=O)c1ccccc1)Nc1ccc(Cl)c(Cl)c1,-2,5.8*,-2,-3,-3,-5
CCOC(=O)N1CCN(C(C(=O)NC2CCCC2)C(C)C)CC1 (stereo unspecified),.,0,.,.,.,.
COc1ccc(CCNC(=O)Cc2ccsc2)cc1,-1,0,-2,9,37*,-13
CN(CC(=O)Nc1ccc(Cl)c(C(F)(F)F)c1)C(=O)c1ccc(N2CCOCC2)c([N+](=O)[O-])c1,1,0,-3,-6,-5,4
CCCNC(=O)c1ccccc1NC(=O)C1=CSCCO1,-1,0,0,-5,78*,-9
CC(=O)c1ccc(NS(=O)(=O)c2cccc3cccnc23)cc1,.,0,.,.,.,.
O=C(/C=C/c1ccc([N+](=O)[O-])cc1)NNC(=O)C1CC1,-1,0,0,.,74*,-15
COc1ccc2[nH]c(=O)c(CNC3CCCCC3)cc2c1,-4,0,-4,27,-4,-1
Nc1ncccc1OCc1cccc(C(F)(F)F)c1,1,-1,-2,.,-4,8
COc1ccc(OCC(=O)Nc2nc3c(s2)CCCC3)cc1,-1,0,-2,15,72*,-16
N#CC(c1ccc(Cl)cc1)c1ncc(C(F)(F)F)cc1Cl (stereo unspecified),-2,-1,-1,3,-1,57*
COc1cc(C(=O)OCC(=O)N2CCCCC2C)ccc1OCc1c(C)noc1C (stereo unspecified),1,-1,0,3,46*,-7
CCN(CC(=O)NCc1cccs1)C(=O)c1ccccc1Cl,0,0,-1,.,52*,-22
CC1CCCN(C(=O)c2ccc(COc3ccccc3Br)cc2)C1 (stereo unspecified),2,0,-1,.,40*,-8
CCCc1nc2cc(C)c(Br)c(C)n2c1Cc1ccc(OC)cc1C,.,-1,.,.,.,.
O=C(O)c1cccc(N2CCCC2)c1,1,0,.,.,0,-20
Clc1ccc(Cn2ncc3c(N4CCN(c5ccccc5)CC4)ncnc32)cc1,.,1,.,.,.,.
SMILES,CDK5 inh,Tb MetRS inh,CAL PDZ FP-1,DYRK1A inh,CAL PDZ FP-2,PvdQ acylase
CC(C)c1ccc(NC(=O)c2n[nH]c(=O)c3ccccc23)cc1,0,1,-1,0,35*,-15
O=C(CNC(=O)c1ccc2c(c1)OCO2)N/N=C/c1cccc([N+](=O)[O-])c1,0,-1,-2,-3,-1,-13
COCCOCC(O)CN1CCN(c2ccccc2)CC1 (stereo unspecified),0,0,0,-3,32*,-18
O=C(Nc1ccc(Br)cn1)c1ccc(COc2c(F)c(F)cc(F)c2F)o1,0,0,0,.,35*,-16
COc1cccc(C2CC(c3ccc(C)cc3)n3nc(N)nc3N2)c1 (stereo unspecified),2,-1,-1,-3,.,1
Cc1ccc(C(=O)Oc2ccc(Cl)c3cccnc23)cc1[N+](=O)[O-],-4,0,-1,2,6,-4
CCCCCCCCN1C(=O)[C@H](CC(=O)NCCCOCCCC)C[C@@]2(C(=O)OCC)CCCC=C12,.,0,.,.,.,.
COc1ccc(NC(=O)c2cc3c(-c4ccc(OC)c(OC)c4)nn(C)c3s2)cc1OC,1,0,10,2,56*,2
COc1ccc(N=C(c2ccccc2)c2c(C)[nH]n(-c3ccccc3)c2=O)c(OC)c1,0,-1,-1,5,36*,-6
Nc1nnc(N)c2ccccc12,-3,0,-1,7,57*,-7
COc1cc(C(=O)OCC(C)=O)ccc1OCc1c(C)noc1C,2,-1,-1,.,1,-10
O=C(O)c1ccc(N/N=C/c2cc(Br)cs2)cc1,0,0,1,.,36*,-6
COc1cccc(-c2cnc3c(c2)C(=O)N([C@H](C)CO)C[C@@H](C)[C@H](CN(C)C(=O)Nc2ccccc2F)O3)c1,.,-1,.,.,.,.
COc1ccc(NC(=O)NC2(C(=O)N3CCN(C)CC3)CCCCC2)cc1,0,0,10,3,61*,-7
COc1ccc(-c2nc3ccc(C)cn3c2Cc2ccsc2)cc1OC,.,-1,.,.,.,.
Cc1ccc(/C=C2\SC(N)=NC2=O)s1,1,-1,-3,36,0,23
CCN(CC(=O)Nc1cccc(OC)c1)CC(=O)Nc1ccc(C)cc1Cl,-2,0,.,1,66*,-15
C=CCn1c(O)c(/C=C2\C=NN=C2c2ccccc2)sc1=S,-2,1,-1,-6,52*,-22
O=C(NCc1ccccc1F)c1cccc(S(=O)(=O)NCc2ccccc2)c1,-2,0,-1,-5,-5,-11
COc1ccc2nc(SCC(=O)NCc3ccc(F)cc3)[nH]c2c1,0,2,1,13,.,-6
CCn1c(C)cc(C(=O)CSc2nnc(C3CC3)n2C2CC2)c1C,.,0,.,.,.,.
OCCC1CN(Cc2ccc3cc(Cl)ccc3n2)CCN1Cc1ccsc1 (stereo unspecified),-1,0,-1,3,72*,-10
CCOC(=O)Cc1csc(SCC(=O)Nc2ccc3[nH]c(=O)[nH]c3c2)n1,-2,0,0,0,-5,-8
